This note sets out measurements from ChEMBL document CHEMBL1773039, “Structure-Activity Study of Dihydrocinnamic Acids and Discovery of the Potent FFA1 (GPR40) Agonist TUG-469” (ACS Med Chem Lett, 2010).

Experiment [1] has as its target T1, Free fatty acid receptor 1 (Homo sapiens, UniProt O14842). Kind of experiment: Agonist activity at human FFA1 transfected in 1321N1 cells assessed as calcium mobilization by microplate assay. The class given is functional, cell-based. A digest of the protocol: (§1)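 Calcium mobilization in hFFA1-expressing cells was measured as full concentration-response curves and reported as pEC50. Efficacy is % of the response to 10 μM of the reference agonist.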

Experiment [2] has as its target T1, Free fatty acid receptor 1. As to the kind of experiment: Agonist activity at human FFA1 transfected in 1321N1 cells assessed as calcium mobilization by microplate assay relative to 10 uM TUG-20. The class given is functional, cell-based. A digest of the protocol:
as §1
On the technique in general: Calcium assays in cells follow changes in intracellular calcium, usually with a dye or a luminescent sensor.

Experiment [3] addresses T2, Peroxisome proliferator-activated receptor gamma (Homo sapiens) (UniProt P37231).
T2 sequence (whole entry): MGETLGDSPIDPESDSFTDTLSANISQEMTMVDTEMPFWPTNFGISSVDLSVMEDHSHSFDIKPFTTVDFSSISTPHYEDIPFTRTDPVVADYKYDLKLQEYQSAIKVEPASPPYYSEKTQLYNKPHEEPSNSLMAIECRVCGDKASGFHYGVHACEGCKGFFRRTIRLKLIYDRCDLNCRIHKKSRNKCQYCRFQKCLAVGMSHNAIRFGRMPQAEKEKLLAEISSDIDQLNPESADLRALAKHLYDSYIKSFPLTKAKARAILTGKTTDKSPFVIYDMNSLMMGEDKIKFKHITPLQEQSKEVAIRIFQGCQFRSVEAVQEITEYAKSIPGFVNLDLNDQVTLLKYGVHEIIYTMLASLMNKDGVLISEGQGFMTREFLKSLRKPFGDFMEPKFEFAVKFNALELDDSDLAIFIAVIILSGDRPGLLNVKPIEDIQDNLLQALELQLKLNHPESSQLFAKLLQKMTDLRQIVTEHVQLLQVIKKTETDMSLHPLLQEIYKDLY
As to the kind of experiment: Transactivation of human PPARgamma ligand binding domain transfected in mouse embryo fibroblasts assessed as renilla luciferase activity at 1 uM after 18 hrs by luminometry relative to 1 uM rosiglitazone.

The species named for a further experiment is Homo sapiens. Kind of experiment: Selectivity for human FFA1 over human PPARgamma.
Experiment [4] addresses Free fatty acid receptor 2 (Homo sapiens) (UniProt O15552). Kind of experiment: Agonist activity at human GPR43 in HEK293 cells.
For experiment [5], the target named is Free fatty acid receptor 3 (Homo sapiens) (UniProt O14843). Kind of experiment: Agonist activity at human GPR41 in HEK293 cells.
Chain of Free fatty acid receptor 3 (Homo sapiens) (O14843 whole entry, looked up, the tested form may be a part): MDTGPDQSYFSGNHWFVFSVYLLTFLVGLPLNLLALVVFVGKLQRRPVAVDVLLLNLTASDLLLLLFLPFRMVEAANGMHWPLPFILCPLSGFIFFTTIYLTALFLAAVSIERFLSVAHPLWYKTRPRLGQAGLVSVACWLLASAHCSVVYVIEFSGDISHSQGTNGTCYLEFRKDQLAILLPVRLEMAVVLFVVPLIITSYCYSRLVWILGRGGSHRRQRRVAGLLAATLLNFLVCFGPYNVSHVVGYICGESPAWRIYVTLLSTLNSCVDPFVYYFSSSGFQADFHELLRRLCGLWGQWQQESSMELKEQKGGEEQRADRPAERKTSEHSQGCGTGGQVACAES
Experiment [6] deals with T2, Peroxisome proliferator-activated receptor gamma (Homo sapiens). As to the kind of experiment: Transactivation of human PPARgamma ligand binding domain transfected in mouse embryo fibroblasts at 100 uM after 18 hrs analyzed by photinus and renilla luciferase activity by luminometry relative to 1 uM rosiglitazone.

The source made the active and inactive calls. No cut-off for these calls is given here.

T1 sequence (O14842 whole entry): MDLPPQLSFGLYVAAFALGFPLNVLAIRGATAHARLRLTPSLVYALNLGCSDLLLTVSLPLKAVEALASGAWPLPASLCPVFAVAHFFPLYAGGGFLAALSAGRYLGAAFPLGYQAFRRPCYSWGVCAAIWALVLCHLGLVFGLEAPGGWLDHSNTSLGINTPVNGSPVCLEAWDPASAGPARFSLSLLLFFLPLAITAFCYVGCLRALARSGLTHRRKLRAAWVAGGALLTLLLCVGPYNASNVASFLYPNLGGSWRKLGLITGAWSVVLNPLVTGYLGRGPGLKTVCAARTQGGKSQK
Chain of Free fatty acid receptor 2 (Homo sapiens) (O15552 whole entry, looked up): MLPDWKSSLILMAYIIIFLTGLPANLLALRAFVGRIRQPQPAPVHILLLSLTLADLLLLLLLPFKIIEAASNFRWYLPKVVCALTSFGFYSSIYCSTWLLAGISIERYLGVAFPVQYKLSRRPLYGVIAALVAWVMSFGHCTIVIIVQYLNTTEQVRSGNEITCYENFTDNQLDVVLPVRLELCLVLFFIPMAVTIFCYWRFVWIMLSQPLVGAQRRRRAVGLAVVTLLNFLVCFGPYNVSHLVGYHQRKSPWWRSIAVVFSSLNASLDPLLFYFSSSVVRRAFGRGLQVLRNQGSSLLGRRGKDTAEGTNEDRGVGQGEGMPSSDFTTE

As a reminder, the EC50 is the concentration needed to bring the measured effect to its halfway point. In the case of `O=C(O)CCc1ccc(C#Cc2ccccc2)cc1`, the EC50 in experiment [1] is 0.2 µM. Moreover, the Efficacy in experiment [2] is 108%. For the same compound, the outcome in experiment [3], in experiment [4] and in experiment [5] was inactive. In the experiment filed under Homo sapiens, this compound returned a fold change (FC) of over 100.

Turning to `O=C(O)CCc1ccc2oc(-c3ccccc3)cc2c1`, the EC50 in experiment [1] was 2.45 µM. Further, the Efficacy in experiment [2] turned out to be 92%. Moreover, the result in experiment [6], in experiment [3], in experiment [4] and in experiment [5] was inactive. In the experiment listed under Homo sapiens, this compound displayed a fold change (FC) of over 100.

Regarding `O=C(O)CCc1ccc(OCc2ccc(Oc3ccccc3)cc2)cc1`, the EC50 in experiment [1] is 0.204 µM. Also, the Efficacy in experiment [2] worked out at 98%. In addition, the Activity in experiment [6] was found to be 23%. For the same compound, the outcome in experiment [3], in experiment [4] and in experiment [5] was inactive. Moreover, in the experiment listed under Homo sapiens, the fold change (FC) was over 100.

On to `O=C(O)CCc1ccc(COc2ccccc2)cc1`, for which the EC50 in experiment [1] is 6.31 µM. Also, the Efficacy in experiment [2] stood at 88%. Besides, the result in experiment [6], in experiment [3], in experiment [4] and in experiment [5] was inactive. In the experiment filed under Homo sapiens, this compound registered a fold change (FC) of over 100.

Turning to `O=C(O)CCc1ccc(OCc2cccc(-c3ccccc3)c2)cc1`, the EC50 in experiment [1] was 0.135 µM. In experiment [2], the Efficacy came to 105%. Moreover, the Activity in experiment [6] is 25%. Moreover, the outcome in experiment [3], in experiment [4] and in experiment [5] was inactive. Moreover, in the experiment filed under Homo sapiens, the fold change (FC) is over 100.

Regarding `O=C(O)CCc1ccc(OCc2ccccc2Br)cc1`, the EC50 in experiment [1] was 0.447 µM. For the same compound, the Efficacy in experiment [2] was 99%. For the same compound, the outcome in experiment [3], in experiment [4] and in experiment [5] was inactive. The compound further came in with a fold change (FC) in the experiment listed under Homo sapiens of over 100.

As for `O=C(O)CCc1ccc(NCc2cccc(-c3ccccc3)c2)cc1`, the EC50 in experiment [1] is 0.0537 µM. Besides, in experiment [2], the Efficacy worked out at 101%. In experiment [6], the Activity is 33%. Also, the outcome in experiment [3], in experiment [4] and in experiment [5] was inactive. Moreover, in the experiment listed under Homo sapiens, the fold change (FC) is over 100.

`O=C(O)CCc1ccc(OCc2cccc(Oc3ccccc3)c2)cc1`: in experiment [1], the half-maximal effective concentration (EC50) was 0.0575 µM. Moreover, the Efficacy in experiment [2] came to 98%. The compound also yielded an Activity in experiment [6] of 51%. Also, the result in experiment [3], in experiment [4] and in experiment [5] was inactive. In the experiment listed under Homo sapiens, this compound returned a fold change (FC) of over 100.

Take `O=C(O)CCc1ccc(NCc2ccc(-c3ccccc3)cc2)cc1`: the EC50 in experiment [1] is 0.417 µM. Further, the Efficacy in experiment [2] is 92%. In experiment [6], this compound gave an Activity of 23%. Also, the result in experiment [3], in experiment [4] and in experiment [5] was inactive. For the same compound, the fold change (FC) in the experiment listed under Homo sapiens was over 100.

In the case of `COc1ccccc1-c1cccc(CNc2ccc(CCC(=O)O)cc2)c1`, in experiment [1], the EC50 was 0.0692 µM. Further, the Efficacy in experiment [2] was 109%. The Activity in experiment [6] stood at 51%. Besides, the outcome in experiment [3], in experiment [4] and in experiment [5] was inactive. This compound returned a fold change (FC) in the experiment listed under Homo sapiens of over 100.

Turning to `N#Cc1cccc(COc2ccc(CCC(=O)O)cc2)c1`, the concentration giving a half-maximal response (EC50) in experiment [1] is 0.525 µM. For the same compound, in experiment [2], the Efficacy was 102%. The result in experiment [3], in experiment [4] and in experiment [5] was inactive. This compound also yielded a fold change (FC) in the experiment listed under Homo sapiens of over 100.

With `O=C(O)CCc1ccc(OCc2cccc(Br)c2)cc1`, in experiment [1], the EC50 is 0.0891 µM. In addition, in experiment [2], the Efficacy was 99%. Also, in experiment [6], the Activity is 19%. The result in experiment [3], in experiment [4] and in experiment [5] was inactive. Also, the fold change (FC) in the experiment filed under Homo sapiens is over 100.

For `O=C(O)CCc1ccc(NCc2cccc(Br)c2)cc1`, in experiment [1], the EC50 was 0.174 µM. In experiment [2], the Efficacy is 110%. The Activity in experiment [6] was determined as 27%. The outcome in experiment [3], in experiment [4] and in experiment [5] was inactive. Besides, the fold change (FC) in the experiment listed under Homo sapiens was over 100.

On to `O=C(O)CCc1ccc(OCc2ccc(Br)cc2)cc1`, for which, in experiment [1], the EC50 was 0.55 µM. Besides, the Efficacy in experiment [2] was found to be 98%. The outcome in experiment [3], in experiment [4] and in experiment [5] was inactive. In the experiment filed under Homo sapiens, this compound showed a fold change (FC) of over 100.

On to `O=C(O)CCc1ccc(OCc2ccccc2)c(I)c1`, for which the EC50 in experiment [1] is 12.6 µM. Further, the Efficacy in experiment [2] came to 81%. This compound also yielded an Activity in experiment [6] of 42%. In addition, the result in experiment [3], in experiment [4] and in experiment [5] was inactive. The fold change (FC) in the experiment listed under Homo sapiens was over 100.

Regarding `O=C(O)CCc1ccc(OCc2cccc(C(F)(F)F)c2)cc1`, the EC50 in experiment [1] is 0.0832 µM. For the same compound, in experiment [2], the Efficacy stood at 103%. The result in experiment [3], in experiment [4] and in experiment [5] was inactive. In the experiment filed under Homo sapiens, this compound registered a fold change (FC) of over 100.

Turning to `O=C(O)CCc1ccc(NCc2ccccc2)cc1`, in experiment [1], the concentration giving a half-maximal response (EC50) was 0.759 µM. The Efficacy in experiment [2] was 89%. The compound further had an Activity in experiment [6] of 7%. The result in experiment [3], in experiment [4] and in experiment [5] was inactive. The compound also showed a fold change (FC) in the experiment filed under Homo sapiens of over 100.

Take `COc1ccccc1-c1cccc(COc2ccc(CCC(=O)O)cc2)c1`: the EC50 in experiment [1] was 0.12 µM. For the same compound, the Efficacy in experiment [2] turned out to be 105%. The compound further showed an Activity in experiment [6] of 37%. The result in experiment [3], in experiment [4] and in experiment [5] was inactive. The same compound had a fold change (FC) in the experiment listed under Homo sapiens of over 100.

For `Cc1cc(Oc2ncc(C(F)(F)F)cc2Cl)ccc1CC1SC(=O)NC1=O` (stereo unspecified), the EC50 in experiment [1] is 0.178 µM. Also, in experiment [2], the Efficacy was 103%.

As to `O=C(O)CCc1ccc(CCc2ccccc2)cc1`, the EC50 in experiment [1] was 3.63 µM. Besides, in experiment [2], the Efficacy stood at 116%. Also, the result in experiment [3], in experiment [4] and in experiment [5] was inactive. Further, the fold change (FC) in the experiment listed under Homo sapiens is over 100.

Regarding `CC(Oc1ccc(CCC(=O)O)cc1)c1ccccc1` (stereo unspecified), the EC50 in experiment [1] was 3.31 µM. Further, the Efficacy in experiment [2] worked out at 106%. The result in experiment [3], in experiment [4] and in experiment [5] was inactive. This compound also gave a fold change (FC) in the experiment listed under Homo sapiens of over 100.

Take `O=C(O)CCc1ccc(NCc2cccc(C(F)(F)F)c2)cc1`: the EC50 in experiment [1] is 0.186 µM. Further, in experiment [2], the Efficacy came to 102%. Moreover, the outcome in experiment [3], in experiment [4] and in experiment [5] was inactive. Also, the fold change (FC) in the experiment listed under Homo sapiens was over 100.

As to `Cc1ccc(-c2cccc(COc3ccc(CCC(=O)O)cc3)c2)cc1`, the EC50 in experiment [1] was 0.49 µM. Moreover, in experiment [2], the Efficacy stood at 86%. The same compound showed an Activity in experiment [6] of 15%. The outcome in experiment [3], in experiment [4] and in experiment [5] was inactive. This compound also had a fold change (FC) in the experiment filed under Homo sapiens of over 100.

`O=C(O)CCc1ccc(OCc2ccc(-c3ccccc3)cc2)cc1`: the EC50 in experiment [1] was 0.912 µM. Further, the Efficacy in experiment [2] stood at 97%. Moreover, the outcome in experiment [6], in experiment [3], in experiment [4] and in experiment [5] was inactive. In the experiment listed under Homo sapiens, the fold change (FC) was over 100.

In the case of `O=C(O)CCc1ccc(NCc2ccc(Oc3ccccc3)cc2)cc1`, the EC50 in experiment [1] was 0.182 µM. Moreover, the Efficacy in experiment [2] stood at 100%. Besides, in experiment [6], the Activity was determined as 34%. For the same compound, the outcome in experiment [3], in experiment [4] and in experiment [5] was inactive. In the experiment filed under Homo sapiens, the fold change (FC) was over 100.

On to `O=C(O)CCc1ccc(OCc2ccccc2-c2ccccc2)cc1`, for which the outcome in experiment [3], in experiment [4] and in experiment [5] was inactive. This compound came in with a fold change (FC) in the experiment filed under Homo sapiens of over 100.
